Compound activity (PubChem)
TAAR1 agonist = agonists of human TAAR1. CHO RD-HGA16 TAAR1, Fluo-8 calcium fluorescence; vehicle wells 0%, saturating PEA agonist 100%. activation, % at 3 µM. hit rate 0.99% among 360,000. AID 624467;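 active means activation above the mean activation of all test compounds in the run plus 3 SD, cut at about 38% in these data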
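Test system: RD-HGA16 (CHO) cells co-expressing Gα16 and hTAAR1 | Doses: Single dose, 3 µM | Schedule: 17-24 h seeding, 75 min 37 °C dye, 30 min RT | Evaluation: % activation from peak over basal fluorescence ratio, DMSO-to-PEA scaled | Technique: Kinetic Fluo-8 calcium fluorescence | Benchmarks: Low control DMSO, high control PEA (EC100)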
CHRM4 antagonist = CHRM4 antagonism in calcium assay; P08173; CHO-hM4 cells, ACh EC80, Fluo-8 calcium fluorescence; inhibition, % at 3 µM; hit rate 0.73% among 360,000; AID 624125;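 active means inhibition above its plate's cutoff, the mean inhibition of sample wells plus 3 SD, cut at about 27% in these data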;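 further: 0% = acetylcholine EC80 with DMSO and 100% = DMSO without agonist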
Target sequence (P08173 whole entry, looked up): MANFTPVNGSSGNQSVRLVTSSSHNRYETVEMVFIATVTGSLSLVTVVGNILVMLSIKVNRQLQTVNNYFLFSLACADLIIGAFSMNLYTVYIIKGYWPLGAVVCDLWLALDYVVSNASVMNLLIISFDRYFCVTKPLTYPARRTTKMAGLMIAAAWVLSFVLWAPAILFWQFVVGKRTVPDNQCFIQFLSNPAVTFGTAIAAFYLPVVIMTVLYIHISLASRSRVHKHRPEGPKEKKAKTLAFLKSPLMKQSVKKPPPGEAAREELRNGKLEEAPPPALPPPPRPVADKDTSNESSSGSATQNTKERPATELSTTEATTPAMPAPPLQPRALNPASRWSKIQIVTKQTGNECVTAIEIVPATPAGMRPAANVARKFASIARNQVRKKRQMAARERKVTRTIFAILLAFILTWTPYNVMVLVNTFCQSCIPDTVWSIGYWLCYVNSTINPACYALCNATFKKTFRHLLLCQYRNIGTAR
M4 ag = agonists of human muscarinic M4 receptor (CHRM4) | P08173 | hit rate 0.14% among 360,000 | activation, % at 3 µM | AID 624127 | CHO-K1 hM4/Gqi5, Fluo-8 calcium fluorescence; vehicle 0%, full acetylcholine response 100%;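 active means activation above the run mean over all test wells plus 3 SD, cut at about 32% in these data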;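 further: peak over basal fluorescence ratio per well then scaled between controls; 0% = DMSO wells and 100% = acetylcholine at EC100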
TAAR1 antag = human TAAR1 antagonism. inhibition, % at 3 µM. Q96RJ0. CHO RD-HGA16 TAAR1, Fluo-8 calcium fluorescence, antagonist. hit rate 1.5% among 360,000;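 active means inhibition above a per-plate cutoff, the mean inhibition of test compounds on that plate plus 3 SD, cut at about 49% in these data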;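 further: 0% = DMSO plus EC80 beta-PEA response and 100% = DMSO alone without agonist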
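System: RD-HGA16 CHO cells with stable hTAAR1 and Gα16 | Probe or stimulus: EC80 β-phenethylamine stimulus | Dosing: 3 µM, single point | Times: Dye loading 75 min at 37 °C, then 30 min room temperature | Measured by: Fluo-8 calcium-sensitive fluorescence | Read-out basis: % inhibition of agonist calcium response | Replicates: n of 1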
M4 PAM = CHRM4 positive allosteric modulation; P08173; CHO-K1 hM4/Gqi5, Fluo-8 calcium fluorescence, ACh EC20; 0% = ACh EC20, 100% = maximal ACh; AID 624126; activation, % at 3 µM; hit rate 0.4% among 360,000;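 active means activation above its plate's cutoff, the mean activation of sample wells plus 3 SD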
* hit, by the source's call; nt = no result shown. Hits are enriched below; roughly 3% of the tested compounds scored in any of these assays.

SMILES	TAAR1 agonist	CHRM4 antagonist	M4 ag	TAAR1 antag	M4 PAM
COC(=O)[C@]12CCCCC=C1N(Cc1ccccc1)C(=O)[C@H](CC(=O)N1CCSCC1)C2	10	-1	16	46	-4
COc1ccc(N=C2S/C(=C\c3ccc(N4CCOCC4)o3)C(=O)N2CCc2c[nH]c3ccccc23)cc1	nt	45*	8	nt	-13
COC(=O)C[C@@H]1C=C[C@H](NC(=O)Cc2ccccn2)[C@@H](CO)O1	1	-7	1	3	3
Cc1[nH]c2ccccc2c1CCNC(=O)c1ccc2c(c1[N+](=O)[O-])C(=O)c1ccccc1C2=O	-3	5	2	12	0
Nc1nc2ccccc2n1S(=O)(=O)c1ccc(Cl)cc1	4	52*	2	3	-14
CSc1ccc(Cn2c(C)c(C(=O)NCc3ccccc3C(F)(F)F)sc2=O)cc1	2	-5	9	52*	0
Cc1cc(C)c2c(N)c(C(=O)c3ccccc3Cl)sc2n1	15	3	9	34	-19
Cc1cc(OCC(=O)Nc2ccc(CN3CCCCC3)cc2)ccc1Cl	15	18	36*	-2	-21
CCN(CC)CC(=O)N1c2ccccc2Sc2ccccc21	1	84*	1	4	-18
CCOC(=O)CSc1nc(-c2ccccc2)nc2ccc(F)cc12	4	8	1	-22	28*
COc1ccc(C2CC(=O)C(c3cc(OC)c(OC)c(OC)c3)=CN2Cc2ccccc2)cc1 (configuration not stated)	-1	nt	nt	-12	nt
O=C(Nc1cccc(O)c1)c1cc(-c2cccs2)on1	2	-1	14	19	-4
O=C(NCCCN1CCOCC1)c1ccc(Cl)c([N+](=O)[O-])c1	0	1	1	-23	-3
CC(C)(C)c1ccc(/C=C/C(=O)Nc2ccncc2)cc1	3	11	12	53*	-13
O=C(CC(NC(=O)OCc1ccccc1)C(=O)O)OCc1ccccc1 (configuration not stated)	3	4	1	5	-1
Fc1ccc(C[n+]2csc3ccccc32)cc1	17	28*	6	-1	-7
O=C(Nc1cccc(C(F)(F)F)c1)C1Cc2c(-c3ccc(Cl)cc3)ccnc2O1 (configuration not stated)	4	-37	1	-11	17*
O=C(N/N=C/c1cccc2cccnc12)c1ccccc1O	7	35*	7	27	-26
COc1ccc(NC(=O)c2cc(-c3cc(C)cc(F)c3)n[nH]2)cc1OC	10	4	11	26	-5
S=c1[nH]nc(CN2CCCCC2)n1Cc1ccccc1	0	31*	0	-18	-27
CN(C)S(=O)(=O)c1ccc(C(=O)Nc2ccc(CN3CCCC3)cc2)cc1	8	69*	1	-13	-18
COc1cc(/C=C(/C#N)C(=O)NC(C)c2ccccc2)cc(OC)c1O (configuration not stated)	15	2	33*	-32	-4
C[C@@]12C(=O)Nc3ccc(Cl)cc3C(=O)N1[C@H]1c3ccccc3OC[C@@H]1[C@@H]2c1ccccc1	nt	41*	0	nt	-7
O=C(NC1CCCCC1)C(c1ccc(C(F)(F)F)cc1)n1c(=O)c(-c2ccco2)nc2ccccc21 (configuration not stated)	0	0	0	-12	-2
COc1ccc(-c2csc(N(CCCN(C)C)C(=O)c3ccc(C)cc3)n2)cc1	10	49*	23	-7	49*
SMILES	TAAR1 agonist	CHRM4 antagonist	M4 ag	TAAR1 antag	M4 PAM
C[C@H](O)[C@@H]1CN2CCc3c([nH]c4c(-c5ccccc5)cccc34)[C@@H]2C[C@@H]1N(C)C(=O)NC1CCCCC1	-1	nt	nt	-8	nt
COc1cccc(-c2cc(CNC(=O)[C@H]3O[C@@H](n4ccc(=O)[nH]c4=O)[C@H](O)[C@@H]3O)no2)c1	0	-4	1	-2	4
CCOC(=O)C1(C)CCCN(C(=O)c2c(-c3ccccc3)noc2C)C1 (configuration not stated)	1	-7	1	-9	2
CCOc1ccc(CCN2C(=S)N([C@@H](Cc3ccc(O)cc3)CN3CCC[C@@H]3CN3C(=S)NC[C@@H]3CC(C)C)C[C@@H]2Cc2ccccc2)cc1	0	-12	2	-16	23*
CC(=O)OC[C@@H]1CN(Cc2cccc(C(F)(F)F)c2)C[C@H](n2cnc3c(NCc4ccco4)ncnc32)O1	9	16	24	56*	-10
CCN(CC)c1ccc(/C=C/C(=O)c2ccc(Br)cc2)cc1	138*	67*	94*	81*	-17
CN1C(=O)[C@@]2(O[C@H]3[C@H]4C=C[C@@H]([C@H]5C(=O)N(Cc6ccccc6)C(=O)[C@@H]45)N3C3=C2C(=O)CC3)c2ccccc21	13	nt	nt	-23	nt
NS(=O)(=O)c1ccc(N=Nc2c(O)ccc3ccccc23)cc1	-1	-3	1	-1	-4
O=C(NCc1ccccc1)[C@@H]1CCCN1C(=O)[C@H]1CCCN1C(=O)c1cccs1	2	nt	nt	-40	nt
COCCn1c(SCC(=O)Nc2c(C)n(C)n(-c3ccccc3)c2=O)nnc1-c1ccncc1	0	1	1	9	1
COC(=O)C[C@@H]1OC[C@H](C(C)C)N1S(=O)(=O)c1ccc(C)cc1	-1	-7	2	-22	5
CCOC(=O)C1(C)CCCCCN1C(=O)c1ccc(OC)cc1 (configuration not stated)	0	3	1	4	-5
O=C(CCN1CCOCC1)N1c2ccccc2Sc2ccc(Cl)cc21	4	57*	1	-7	-19
COc1ccc(NC(=O)N(C)C[C@@H]2OCc3cnnn3CCCC(=O)N([C@H](C)CO)C[C@H]2C)c(OC)c1	0	nt	nt	-6	nt
CN1C(=CC=C2C=C(I)C(=O)C(I)=C2)C(C)(C)c2ccccc21	17	10	4	-7	5
O=C(CNC(=O)c1ccccc1F)OCc1nc2ccccc2s1	0	-3	1	-25	15
c1ccc2c(c1)OCC(CNCC1COc3ccccc3O1)O2 (configuration not stated)	5	11	1	1	-1
CC(=O)[C@@]1(O)Cc2c(O)c3c(c(O)c2[C@H](O[C@H]2C[C@H](N)[C@H](O)[C@H](C)O2)C1)C(=O)c1ccccc1C3=O	66*	10	36*	44	0
O=C(Cc1cccc2ccccc12)Nc1ccc(N2CCOCC2)cc1	39*	1	2	12	3
NC(=O)c1ncn([C@@H]2O[C@H](C(=O)N3CCN(Cc4ccccn4)CC3)[C@@H](O)[C@H]2O)n1	2	nt	nt	-24	nt
COCC(=O)N(C)CC1CCCN(CCc2ccccc2OC)C1 (configuration not stated)	9	-1	0	-24	5
Cc1cccc(C)c1C(O)c1ncc(-c2cccc3ccccc23)[nH]1 (configuration not stated)	2	-10	3	16	4
COc1ccc(NC(=O)c2cc(-c3ccncc3)nc3ccccc23)c(OC)c1	12	-2	14	42	-6
O=C(CC[C@H]1O[C@@H](n2cnc3c(NC(=O)c4ccccc4)ncnc32)[C@H](O)[C@@H]1O)N[C@@H](CO)c1ccccc1	0	-5	0	-12	2
Cc1ccc(C(OCC(C)(C)C[N+](C)(C)C)c2ccccc2)cc1 (configuration not stated)	3	52*	2	-24	-21
